Calls of active or inactive are those of the source. No cut-off for these calls is given here.
Experiments:
[1] = Acute toxicity in wild-type mouse assessed as ratio of liver weight to body weight at 1 mg/kg,ip administrated twice daily for 6 days; assay type: organism-based; details: in vivo, 144 h, time 6 day
Procedure, shortened: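 Wild-type mice underwent two-thirds partial hepatectomy with vehicle or 1 mg/kg i.p. twice per day, starting with a dose before surgery. Liver/body weight ratio was followed over postoperative days, n = 5; means ± SD.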

[2] = test system: Phosphatidylinositol 4,5-bisphosphate 3-kinase catalytic subunit alpha isoform (Homo sapiens), P42336 [H1047L]; test: Inhibition of PIK3CA H1047L mutant (unknown origin) assessed as remaining activity at 1 uM by Kinome scan method relative to control
[3] = Binding affinity to phosphorylated ABL1 T315I mutant (unknown origin) assessed as dissociation constant; design: species or system Homo sapiens
[4] = Inhibition of recombinant His-tagged full-length MST1 Y101F/D109A mutant (unknown origin) expressing in Escherichia coli assessed as MOB1 phosphorylation level incubated for 15 min by immunoblot analysis; design: species or system Homo sapiens
[5] = target: Mitogen-activated protein kinase kinase kinase 3 (Homo sapiens, UniProt Q99759); test: Inhibition of MAP3K3 (unknown origin) in presence of ATP by enzymatic assay
[6] = test system: Receptor-type tyrosine-protein kinase FLT3 (Homo sapiens), P36888 [UNDEFINED MUTATION]; test: Inhibition of FLT3 ITD mutant (unknown origin) assessed as remaining activity at 1 uM by Kinome scan method relative to control
[7] = test system: Epidermal growth factor receptor (Homo sapiens), P00533 [L858R,T790M]; test: Inhibition of EGFR L858R/T790M mutant (unknown origin) assessed as remaining activity at 1 uM by Kinome scan method relative to control
[8] = target: Mitogen-activated protein kinase kinase kinase kinase 5 (Homo sapiens) (UniProt Q9Y4K4); test: Inhibition of MAP4K5 (unknown origin) assessed as remaining activity at 1 uM by Kinome scan method relative to control
[9] = target: Serine/threonine-protein kinase PAK 6 (Homo sapiens) (UniProt Q9NQU5); test: Inhibition of PAK6 (unknown origin) assessed as remaining activity at 1 uM by Kinome scan method relative to control
Serine/threonine-protein kinase PAK 6 (Homo sapiens), sequence (Q9NQU5 whole entry, looked up, canonical isoform): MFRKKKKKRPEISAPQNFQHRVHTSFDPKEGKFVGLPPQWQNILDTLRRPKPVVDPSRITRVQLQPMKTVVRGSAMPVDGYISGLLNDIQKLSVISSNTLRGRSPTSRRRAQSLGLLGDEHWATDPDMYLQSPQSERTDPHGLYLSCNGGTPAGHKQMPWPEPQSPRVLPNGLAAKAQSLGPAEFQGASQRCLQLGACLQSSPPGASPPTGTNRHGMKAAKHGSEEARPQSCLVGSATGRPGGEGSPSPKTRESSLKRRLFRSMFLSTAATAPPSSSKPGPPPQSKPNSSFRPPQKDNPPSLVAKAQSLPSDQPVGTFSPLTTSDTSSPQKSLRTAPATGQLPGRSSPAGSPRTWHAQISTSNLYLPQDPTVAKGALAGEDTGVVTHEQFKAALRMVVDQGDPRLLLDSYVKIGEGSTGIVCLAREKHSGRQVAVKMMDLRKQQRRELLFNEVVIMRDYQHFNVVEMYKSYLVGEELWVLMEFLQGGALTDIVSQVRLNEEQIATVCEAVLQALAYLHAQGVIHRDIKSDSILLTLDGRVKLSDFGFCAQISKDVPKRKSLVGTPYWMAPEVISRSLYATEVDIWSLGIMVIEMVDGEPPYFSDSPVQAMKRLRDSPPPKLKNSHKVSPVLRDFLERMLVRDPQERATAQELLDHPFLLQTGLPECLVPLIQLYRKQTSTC

[10] = test system: Phosphatidylinositol 4,5-bisphosphate 3-kinase catalytic subunit alpha isoform (Homo sapiens), P42336 [Q546K]; test: Inhibition of PIK3CA Q546K mutant (unknown origin) assessed as remaining activity at 1 uM by Kinome scan method relative to control
[11] = target: Phosphatidylinositol 4,5-bisphosphate 3-kinase catalytic subunit delta isoform (Homo sapiens) (UniProt O00329); test: Inhibition of PIK3CD (unknown origin) assessed as remaining activity at 1 uM by Kinome scan method relative to control
[12] = target: Mitogen-activated protein kinase kinase kinase 14 (Homo sapiens) (UniProt Q99558); test: Inhibition of NIK (unknown origin) assessed as remaining activity at 1 uM by Kinome scan method relative to control
Mitogen-activated protein kinase kinase kinase 14 (Homo sapiens), sequence (Q99558 whole entry, looked up): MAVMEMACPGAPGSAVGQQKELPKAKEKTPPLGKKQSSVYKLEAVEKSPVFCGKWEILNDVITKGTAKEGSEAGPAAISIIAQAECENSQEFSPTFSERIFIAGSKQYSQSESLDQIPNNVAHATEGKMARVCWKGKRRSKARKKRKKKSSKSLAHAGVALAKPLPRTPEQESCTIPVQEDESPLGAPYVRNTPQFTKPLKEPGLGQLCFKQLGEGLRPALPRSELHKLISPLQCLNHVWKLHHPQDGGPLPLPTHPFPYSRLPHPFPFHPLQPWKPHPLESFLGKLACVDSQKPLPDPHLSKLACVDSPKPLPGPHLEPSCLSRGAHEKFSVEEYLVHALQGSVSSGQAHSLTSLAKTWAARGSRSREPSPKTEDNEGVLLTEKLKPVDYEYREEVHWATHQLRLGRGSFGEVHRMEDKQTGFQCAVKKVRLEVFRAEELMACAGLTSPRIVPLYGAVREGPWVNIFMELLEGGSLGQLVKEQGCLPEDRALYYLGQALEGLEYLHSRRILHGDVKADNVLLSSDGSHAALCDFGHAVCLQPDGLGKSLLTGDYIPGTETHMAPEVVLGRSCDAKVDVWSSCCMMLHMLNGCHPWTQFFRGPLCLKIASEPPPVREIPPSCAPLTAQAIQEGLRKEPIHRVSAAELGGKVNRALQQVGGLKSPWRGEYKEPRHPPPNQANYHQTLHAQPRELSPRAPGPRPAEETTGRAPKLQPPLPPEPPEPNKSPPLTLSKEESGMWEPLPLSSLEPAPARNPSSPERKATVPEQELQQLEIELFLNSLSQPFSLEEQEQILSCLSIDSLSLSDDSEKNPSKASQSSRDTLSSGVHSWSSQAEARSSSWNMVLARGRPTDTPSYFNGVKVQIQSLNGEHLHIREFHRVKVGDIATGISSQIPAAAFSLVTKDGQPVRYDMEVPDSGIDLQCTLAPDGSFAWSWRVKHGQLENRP

[13] = target: SRSF protein kinase 3 (Homo sapiens) (UniProt Q9UPE1); test: Inhibition of SRPK3 (unknown origin) assessed as remaining activity at 1 uM by Kinome scan method relative to control
[14] = target: Protein-tyrosine kinase 6 (Homo sapiens) (UniProt Q13882); test: Inhibition of BRK (unknown origin) assessed as remaining activity at 1 uM by Kinome scan method relative to control
Procedure, shortened: (§1)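 Active-site-dependent competition-binding (KINOMEscan) panel of 468 kinases, test compound at 1 μM (from a 10 mM DMSO stock). Read-out is ctrl% = (test signal − positive control signal)/(negative control signal − positive control signal) × 100. DMSO is the negative control (100%) and a control compound is the positive control (0%). Lower ctrl% means tighter binding.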

[15] = target: Receptor-interacting serine/threonine-protein kinase 4 (Homo sapiens) (UniProt P57078); test: Inhibition of RIPK4 (unknown origin) assessed as remaining activity at 1 uM by Kinome scan method relative to control
Receptor-interacting serine/threonine-protein kinase 4 (Homo sapiens), sequence (P57078 whole entry): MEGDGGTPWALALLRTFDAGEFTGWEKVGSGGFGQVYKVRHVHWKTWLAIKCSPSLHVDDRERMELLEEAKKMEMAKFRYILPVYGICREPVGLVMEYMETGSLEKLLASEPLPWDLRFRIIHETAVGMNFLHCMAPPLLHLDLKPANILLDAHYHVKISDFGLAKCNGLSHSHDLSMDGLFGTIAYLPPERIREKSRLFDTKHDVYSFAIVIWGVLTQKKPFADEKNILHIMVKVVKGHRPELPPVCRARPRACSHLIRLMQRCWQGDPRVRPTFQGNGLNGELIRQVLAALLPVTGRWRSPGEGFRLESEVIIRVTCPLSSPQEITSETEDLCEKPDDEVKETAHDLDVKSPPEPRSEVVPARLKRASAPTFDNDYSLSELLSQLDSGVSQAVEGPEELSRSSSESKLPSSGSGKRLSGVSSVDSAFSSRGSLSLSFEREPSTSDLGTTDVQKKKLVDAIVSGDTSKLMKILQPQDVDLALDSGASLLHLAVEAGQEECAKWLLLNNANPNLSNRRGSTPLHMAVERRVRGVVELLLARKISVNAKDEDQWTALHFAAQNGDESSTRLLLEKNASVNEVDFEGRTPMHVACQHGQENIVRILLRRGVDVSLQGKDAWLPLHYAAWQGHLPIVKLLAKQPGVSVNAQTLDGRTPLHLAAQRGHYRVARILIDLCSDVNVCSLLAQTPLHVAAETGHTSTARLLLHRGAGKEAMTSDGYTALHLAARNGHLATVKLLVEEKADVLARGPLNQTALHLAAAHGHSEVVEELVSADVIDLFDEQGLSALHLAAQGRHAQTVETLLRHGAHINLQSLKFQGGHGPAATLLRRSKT

[16] = Inhibition of phosphorylated ABL1 T315I mutant (unknown origin) in presence of ATP by enzymatic assay; design: species or system Homo sapiens
[17] = test system: Tyrosine-protein kinase ABL1 (Homo sapiens), P00519 [T315I]; test: Inhibition of phosphorylated ABL1 T315I mutant (unknown origin) assessed as remaining activity at 1 uM by Kinome scan method relative to control
[18] = target: Casein kinase I isoform gamma-1 (Homo sapiens) (UniProt Q9HCP0); test: Inhibition of CSNK1G1 (unknown origin) assessed as remaining activity at 1 uM by Kinome scan method relative to control
Casein kinase I isoform gamma-1 (Homo sapiens), sequence (Q9HCP0 whole entry, looked up, canonical isoform): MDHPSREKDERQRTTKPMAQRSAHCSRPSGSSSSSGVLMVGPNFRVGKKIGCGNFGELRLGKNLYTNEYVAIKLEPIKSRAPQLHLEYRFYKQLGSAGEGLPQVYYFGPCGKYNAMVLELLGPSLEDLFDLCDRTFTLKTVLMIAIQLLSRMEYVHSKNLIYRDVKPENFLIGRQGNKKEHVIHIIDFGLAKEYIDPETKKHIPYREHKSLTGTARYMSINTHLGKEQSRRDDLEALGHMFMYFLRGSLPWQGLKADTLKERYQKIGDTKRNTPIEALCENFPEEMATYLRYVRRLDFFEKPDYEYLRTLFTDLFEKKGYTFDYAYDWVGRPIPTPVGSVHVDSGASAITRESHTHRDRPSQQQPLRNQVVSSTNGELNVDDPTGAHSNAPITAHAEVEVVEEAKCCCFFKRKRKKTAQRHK
Procedure, shortened: (§2)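 Active-site-dependent competition-binding profiling (KINOMEscan) at 1 μM against a 468-kinase panel; compound supplied from a 10 mM DMSO stock. Read-out is ctrl% = (test signal − positive control signal)/(negative control signal − positive control signal) × 100. DMSO is the negative control (100%) and a control compound the positive control (0%). Lower ctrl% means tighter binding.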

[19] = target: Serine/threonine-protein kinase TAO2 (Homo sapiens, UniProt Q9UL54); test: Binding affinity to TAOK2 (unknown origin) assessed as dissociation constant
Serine/threonine-protein kinase TAO2, sequence (Q9UL54 whole entry): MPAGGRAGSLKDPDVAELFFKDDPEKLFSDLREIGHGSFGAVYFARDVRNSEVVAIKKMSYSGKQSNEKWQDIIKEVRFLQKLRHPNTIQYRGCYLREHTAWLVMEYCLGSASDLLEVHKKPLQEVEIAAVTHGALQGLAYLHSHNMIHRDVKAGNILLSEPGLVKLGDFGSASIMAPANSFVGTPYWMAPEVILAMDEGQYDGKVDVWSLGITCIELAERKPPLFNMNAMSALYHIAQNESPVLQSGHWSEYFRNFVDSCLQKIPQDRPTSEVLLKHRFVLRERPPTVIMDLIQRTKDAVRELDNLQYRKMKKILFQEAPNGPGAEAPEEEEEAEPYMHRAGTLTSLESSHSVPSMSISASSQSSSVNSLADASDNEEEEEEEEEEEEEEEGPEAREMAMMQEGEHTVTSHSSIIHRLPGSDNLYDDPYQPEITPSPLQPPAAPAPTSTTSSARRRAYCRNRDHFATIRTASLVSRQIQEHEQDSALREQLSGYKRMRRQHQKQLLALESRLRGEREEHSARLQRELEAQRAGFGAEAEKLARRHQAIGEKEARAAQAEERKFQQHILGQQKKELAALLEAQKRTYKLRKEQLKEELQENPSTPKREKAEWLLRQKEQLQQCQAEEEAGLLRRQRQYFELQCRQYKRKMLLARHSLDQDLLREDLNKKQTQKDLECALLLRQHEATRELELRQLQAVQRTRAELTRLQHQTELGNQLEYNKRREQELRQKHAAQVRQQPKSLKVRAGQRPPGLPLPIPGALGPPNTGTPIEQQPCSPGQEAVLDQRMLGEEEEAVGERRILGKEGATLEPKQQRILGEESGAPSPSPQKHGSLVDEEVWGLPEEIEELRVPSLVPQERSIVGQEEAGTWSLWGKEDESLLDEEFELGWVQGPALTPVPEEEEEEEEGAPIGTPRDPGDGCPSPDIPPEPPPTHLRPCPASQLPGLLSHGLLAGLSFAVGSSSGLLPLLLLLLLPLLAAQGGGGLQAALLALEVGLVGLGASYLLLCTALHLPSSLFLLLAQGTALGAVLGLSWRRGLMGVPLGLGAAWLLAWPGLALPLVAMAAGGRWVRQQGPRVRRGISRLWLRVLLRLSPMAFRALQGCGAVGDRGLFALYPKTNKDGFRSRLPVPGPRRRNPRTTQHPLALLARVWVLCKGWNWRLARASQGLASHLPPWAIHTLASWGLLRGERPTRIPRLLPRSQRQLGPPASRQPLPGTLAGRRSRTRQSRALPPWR

[20] = test system: Receptor-type tyrosine-protein kinase FLT3 (Homo sapiens), P36888 [D835V]; test: Inhibition of FLT3 D835V mutant (unknown origin) assessed as remaining activity at 1 uM by Kinome scan method relative to control
[21] = target: Cyclin-dependent kinase 3 (Homo sapiens) (UniProt Q00526); test: Inhibition of CDK3 (unknown origin) assessed as remaining activity at 1 uM by Kinome scan method relative to control; procedure, shortened: as §2
[22] = target: Mitogen-activated protein kinase 9 (Homo sapiens) (UniProt P45984); test: Inhibition of JNK2 (unknown origin) assessed as remaining activity at 1 uM by Kinome scan method relative to control
Mitogen-activated protein kinase 9 (Homo sapiens), sequence (P45984 whole entry, looked up): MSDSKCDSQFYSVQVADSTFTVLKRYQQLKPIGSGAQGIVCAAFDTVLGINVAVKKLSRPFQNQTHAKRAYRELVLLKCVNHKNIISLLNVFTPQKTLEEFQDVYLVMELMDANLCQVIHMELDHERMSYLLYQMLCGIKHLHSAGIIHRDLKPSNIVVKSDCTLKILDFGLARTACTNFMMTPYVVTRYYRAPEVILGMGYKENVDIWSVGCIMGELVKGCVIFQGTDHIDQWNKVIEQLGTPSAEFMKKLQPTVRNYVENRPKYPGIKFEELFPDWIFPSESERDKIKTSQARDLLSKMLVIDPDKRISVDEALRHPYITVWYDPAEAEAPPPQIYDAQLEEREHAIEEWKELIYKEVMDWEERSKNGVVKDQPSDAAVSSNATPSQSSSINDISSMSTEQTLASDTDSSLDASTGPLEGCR

HepG2 = test: Inhibition of Flag-tagged MST1 Y101F mutant (unknown origin) in human HepG2 cells assessed as MOB1 phosphorylation level at 0.3 to 10 uM by immunoblot analysis; assay type: cell-based; details: dose 0.3-10 µM
[23] = target: Protein kinase C eta type (Homo sapiens) (UniProt P24723); test: Inhibition of PRKCH (unknown origin) assessed as remaining activity at 1 uM by Kinome scan method relative to control
[24] = test system: Receptor-type tyrosine-protein kinase FLT3 (Homo sapiens), P36888 [N841I]; test: Inhibition of FLT3 N841I mutant (unknown origin) assessed as remaining activity at 1 uM by Kinome scan method relative to control
[25] = target: Bone morphogenetic protein receptor type-1A (Homo sapiens) (UniProt P36894); test: Inhibition of BMPR1A (unknown origin) assessed as remaining activity at 1 uM by Kinome scan method relative to control; procedure, shortened: as §1
Bone morphogenetic protein receptor type-1A (Homo sapiens), sequence (P36894 whole entry): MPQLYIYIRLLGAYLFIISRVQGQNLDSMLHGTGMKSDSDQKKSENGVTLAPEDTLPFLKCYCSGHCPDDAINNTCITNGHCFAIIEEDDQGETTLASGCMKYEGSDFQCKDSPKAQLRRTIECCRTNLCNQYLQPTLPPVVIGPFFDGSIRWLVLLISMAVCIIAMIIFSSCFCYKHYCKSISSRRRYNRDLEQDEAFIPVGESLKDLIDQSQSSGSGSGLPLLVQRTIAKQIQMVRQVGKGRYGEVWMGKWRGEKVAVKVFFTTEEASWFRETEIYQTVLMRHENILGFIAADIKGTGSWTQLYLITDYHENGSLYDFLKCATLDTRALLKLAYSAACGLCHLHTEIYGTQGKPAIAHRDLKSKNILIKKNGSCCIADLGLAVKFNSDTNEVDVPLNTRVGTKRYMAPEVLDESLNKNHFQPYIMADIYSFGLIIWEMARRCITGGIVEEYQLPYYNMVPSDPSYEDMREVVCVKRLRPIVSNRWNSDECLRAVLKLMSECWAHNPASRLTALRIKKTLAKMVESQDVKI

[26] = target: Dual specificity mitogen-activated protein kinase kinase 2 (Homo sapiens) (UniProt P36507); test: Inhibition of MEK2 (unknown origin) assessed as remaining activity at 1 uM by Kinome scan method relative to control
[27] = test system: Tyrosine-protein kinase ABL1 (Homo sapiens), P00519 [M351T]; test: Inhibition of phosphorylated ABL1 M351T mutant (unknown origin) assessed as remaining activity at 1 uM by Kinome scan method relative to control

## CN1C(=O)c2sccc2N(C)c2nc(Nc3ccc(S(N)(=O)=O)cc3)ncc21
[1]
  Activity: Non-Toxic
[2]
  Activity: 4.6%
[3]
  Kd: 0.014 µM
[4]
  IC50: 1.39 µM
[5]
  IC50: 0.0384 µM
[6]
  Activity: 91%
[7]
  Activity: 77%
[8]
  Activity: 100%
[9]
  Activity: 100%
[10]
  Activity: 50%
[11]
  Activity: 47%
[12]
  Activity: 58%
[13]
  Activity: 100%
[14]
  Activity: 100%
[15]
  Activity: 9.5%
[16]
  IC50: 0.0166 µM
[17]
  Activity: 1.6%
[18]
  Activity: 79%
[19]
  Kd: 0.1 µM
[20]
  Activity: 18%
[21]
  Activity: 100%
[22]
  Activity: 82%
HepG2
  inhibition: Active
[23]
  Activity: 100%
[24]
  Activity: 39%
[25]
  Activity: 70%
[26]
  Activity: 99%
[27]
  Activity: 5.5%
